Source: PubChem (several laboratories)
T cruzi repl – T. cruzi replication inhibition. T. cruzi beta-gal in NIH3T3, luminescence, 90 h. inhibition, % (test concentration not listed). 300,000 compounds, 1.4% hits. AID 1885;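 active = mean inhibition across valid replicates above about 55%, limit read from the data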;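 also: signal also drops with host cell toxicity which is not excluded here; 0% = plate median of DMSO wells and 100% = zero luminescence signal; higher percent means less beta-gal luminescence so fewer parasites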
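Test system: β-gal T. cruzi (Tulahuen C4) inside NIH/3T3 cells / Quantity: 5,000 cells/well / Measured by: luminescence from GalScreen with 0.05% NP40, read after 60 min / Medium: DMEM plus 2% FBS / Measure: parasite load inhibition, % / Reagent: Tulahuen C4 trypomastigotes, 5000/well / Schedule: co-culture of at least 90 h after 3 h attachment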
SKKanGAS inh – blocks kanamycin growth of S. pyogenes SKKanGAS strain; inhibition, % at 7.5 µM; BacTiter-Glo, 6 h; 300,000 compounds, 1.3% hits;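 active = mean replicate score, as percent of positive control median, at least 50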;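 also: strain carries kanamycin resistance gene driven by streptokinase promoter and grows in 40 µg/ml kanamycin; loss of luminescence reflects streptokinase promoter inhibition or plain growth inhibition; 0% = median of DMSO wells and 100% = positive control at its reference dose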
CSC inhib – cancer stem cell inhibition | cancer stem cell-like cells viability, luminescence | inhibition, % at 7.5 µM | 300,000 compounds, 1.1% hits | AID 2717; in the data active = inhibition above about 75%; tested in HMLE shEcad cells
Lmaj promast – inhibitors of Leishmania major promastigote growth | inhibition, % at 10 µM | Leishmania major promastigotes, resazurin fluorescence viability | AID 1063 | 200,000 compounds, 9% hits; in the data active = inhibition above about 50%;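 also: promastigotes grown with compound for 44 hours at 28 °C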
Beta cell apopt – beta cell apoptosis inhibition | AID 435005 | 300,000 compounds, 0.8% hits | protection from apoptosis, % (test concentration not listed) | INS-1E cytokine-induced death, ATP luminescence, 48 h; percent of positive-control rescue, neutral wells zero;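 active = Every replicate reaches about 75%, or at least half do and their mean reaches it too, limit read from the data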;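 also: 0% = cytokine-treated negative control wells and 100% = positive control rescue; higher means more ATP so stronger rescue from cytokine killing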
Mdm2 MdmX PPI – human Mdm2/MdmX binding inhibition; 330,000 compounds, 3% hits; inhibition, % at 8 µM; O15151+Q00987; SaOS-2 split-luciferase Mdm2/MdmX complementation, luminescence;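 active = inhibition of at least 50% at 8 µM in the primary screen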
Active calls of the source: *. Compounds with a hit are over-represented: about 9.4% of the library has one in this group of screens.

Screening CCCCNCC(O)(c1ccc(Cl)cc1)c1ccc(Cl)cc1 returned T cruzi repl 9.3, SKKanGAS inh -2.3, Lmaj promast 90.0*, Beta cell apopt 17.9 and Mdm2 MdmX PPI 0.4.
`COc1cc(/C=N/OCC(=O)NC2CCCCC2C)ccc1OCc1ccc(Cl)cc1` (stereo not given) gave T cruzi repl 19.8, SKKanGAS inh 0.1, CSC inhib 13.8, Lmaj promast 82.9*, Beta cell apopt 6.9 and Mdm2 MdmX PPI -104.1.
For Cc1ccc(S(=O)(=O)CCC(=O)Nc2cccc(S(=O)(=O)N3CCCCCC3)c2)cc1 the results were Beta cell apopt 8.4 and Mdm2 MdmX PPI 13.9.
`O=C(O)CCCC(=O)N1CCOCCOCCOCCOCC1` gave T cruzi repl 1.0, SKKanGAS inh -3.5, CSC inhib -10.1, Beta cell apopt -7.2 and Mdm2 MdmX PPI -8.2.
Screening C=CCc1cc(OC)ccc1OCCOCCC(C(=O)OCC)C(=O)OCC returned T cruzi repl -3.9, SKKanGAS inh -11.6, CSC inhib -5.7, Lmaj promast 53.6*, Beta cell apopt -4.4 and Mdm2 MdmX PPI 6.9.
For O=C(CSc1nnc(CCc2ccccc2)n1-c1ccc(Cl)cc1)NCc1ccccc1 the results were T cruzi repl 23.5, SKKanGAS inh 5.9, CSC inhib -13.1, Lmaj promast 100.0*, Beta cell apopt -11.0 and Mdm2 MdmX PPI 13.2.
Screening O=S(=O)(c1ccc(OCC(O)CN2CCC(Cc3ccccc3)CC2)cc1)N1CCOCC1 (stereo not given) returned T cruzi repl 9.5, SKKanGAS inh 2.9, CSC inhib 19.9, Lmaj promast 99.7*, Beta cell apopt -4.5 and Mdm2 MdmX PPI 23.0.
`COc1ccc(C(CNC(=O)c2cccc(Br)c2)N2CCCC2)cc1` (stereo not given) gave T cruzi repl 6.1, SKKanGAS inh -4.2, CSC inhib -13.5, Lmaj promast 53.5*, Beta cell apopt -5.8 and Mdm2 MdmX PPI -16.3.
`CCOC(=O)c1c(C)[nH]c(C(=O)OCC(=O)Nc2sc(C(=O)N(C)C)c(C)c2C(=O)OCC)c1C` gave T cruzi repl 68.7*, SKKanGAS inh -3.2, CSC inhib 2.2, Beta cell apopt 6.0 and Mdm2 MdmX PPI 36.7.
`O=C(CN1C(=O)c2cccc3cccc1c23)Nc1ccccc1C(=O)NCc1ccco1` gave T cruzi repl -9.6, SKKanGAS inh 6.3, CSC inhib -3.7, Lmaj promast 82.5*, Beta cell apopt -10.2 and Mdm2 MdmX PPI 18.0.
O=C(NCc1cccnc1)c1cc2nc(-c3cccs3)cc(C(F)(F)Cl)n2n1 was read as T cruzi repl 24.3, SKKanGAS inh 17.9, CSC inhib -1.7, Lmaj promast 27.4, Beta cell apopt 5.1 and Mdm2 MdmX PPI -10.4.
Screening COc1ccc([C@H]2C(C#N)=C([S-])N[C@](C)(O)[C@@H]2[n+]2ccccc2)cc1 returned T cruzi repl -0.4 and SKKanGAS inh 3.5.
For Cc1onc(-c2ccccc2Cl)c1C(=O)NCCCN1CCOCC1 the results were T cruzi repl 9.0, SKKanGAS inh -5.3, CSC inhib 12.8, Lmaj promast 53.1*, Beta cell apopt -2.4 and Mdm2 MdmX PPI -6.1.
For Cc1cc(NCc2ccccn2)n2ncc(-c3ccccc3)c2n1 the results were T cruzi repl -14.8, SKKanGAS inh 65.8*, CSC inhib -12.0, Beta cell apopt 50.0 and Mdm2 MdmX PPI -7.2.
Screening CCc1nnc(NC(=O)c2ccc(S(=O)(=O)N3CCCc4ccccc43)cc2)o1 returned T cruzi repl 59.8*, SKKanGAS inh 86.2*, CSC inhib -13.4, Lmaj promast 99.3*, Beta cell apopt 7.0 and Mdm2 MdmX PPI 47.1.
Screening NC(=O)C1CCCN(Cc2ccc(Cl)cc2)C1 (stereo not given) returned T cruzi repl 4.6, SKKanGAS inh 1.8, CSC inhib 3.3, Lmaj promast 78.8*, Beta cell apopt -3.3 and Mdm2 MdmX PPI -32.5.
Screening CCn1c(=O)n(CCc2ccccc2)c(=O)c2c3c(sc21)CCCC3 returned T cruzi repl 32.5, SKKanGAS inh -1.0, CSC inhib 39.9, Lmaj promast -0.4, Beta cell apopt 8.3 and Mdm2 MdmX PPI 36.4.
For O=[N+]([O-])c1nn(-c2ccccc2)n(O)c1=NCCc1ccccc1 the results were T cruzi repl 58.3*, SKKanGAS inh -8.2, CSC inhib 0.4, Lmaj promast 91.3*, Beta cell apopt 30.2 and Mdm2 MdmX PPI -6.8.
Screening O=c1[nH]c(=O)n([C@H]2C[C@H](O)[C@@H](CO)O2)cc1Br returned CSC inhib -4.6, Beta cell apopt -1.7 and Mdm2 MdmX PPI -33.4.
For COc1ccc2c(C)nc(Nc3nc(C)cc(C)n3)nc2c1 the results were T cruzi repl 4.1, SKKanGAS inh -1.0, CSC inhib -8.3, Lmaj promast 21.6, Beta cell apopt 2.3 and Mdm2 MdmX PPI -4.4.
COc1ccc(-n2nc([N+](=O)[O-])c(=NCCc3ccccc3)n2O)cc1 was read as T cruzi repl 31.0, SKKanGAS inh -2.1, CSC inhib 16.0, Lmaj promast 96.0*, Beta cell apopt 12.1 and Mdm2 MdmX PPI -40.0.
`CN(c1ccc(C(=O)N2CCN(Cc3ccc4c(c3)OCO4)CC2)cc1)S(=O)(=O)c1ccccc1` gave T cruzi repl 10.8, SKKanGAS inh -2.5, CSC inhib -4.2, Lmaj promast 95.5*, Beta cell apopt 0.2 and Mdm2 MdmX PPI 20.9.
For C[C@@H](C(=O)NCCc1ccccc1)N1C(=O)N2CCc3c([nH]c4ccccc34)[C@@]2(C)C1=O the results were T cruzi repl 61.3*, SKKanGAS inh 1.0, CSC inhib -15.3, Beta cell apopt 1.2 and Mdm2 MdmX PPI -13.1.
Screening Cc1cc2cc(CN(Cc3ccc4c(c3)OCO4)C(=O)c3cnccn3)c3nnnn3c2cc1C returned T cruzi repl 39.2, SKKanGAS inh 6.3, CSC inhib -7.5, Lmaj promast 21.7, Beta cell apopt -2.2 and Mdm2 MdmX PPI 1.5.
CN(C)NC(=O)c1ccsc1NC(=O)c1ccc(S(=O)(=O)N(C)C)cc1 was read as T cruzi repl -10.0, SKKanGAS inh 1.1, CSC inhib 1.2, Lmaj promast 10.8, Beta cell apopt 7.5 and Mdm2 MdmX PPI -23.1.
Screening C[C@@H]1CC[C@H]2C(=O)N3[C@@H](CC[C@@H](C)[C@@H]3c3ccc(Br)cc3)C(=O)N2[C@H]1c1ccc(Br)cc1 returned T cruzi repl 12.9, SKKanGAS inh 25.1, CSC inhib 78.7*, Lmaj promast 11.3, Beta cell apopt 0.7 and Mdm2 MdmX PPI 13.9.
`O=C(CSc1nnc(-c2cccs2)o1)Nc1cccc(S(=O)(=O)N2CCCCC2)c1` gave T cruzi repl -8.0, SKKanGAS inh 4.2, CSC inhib -13.8, Lmaj promast 50.9*, Beta cell apopt -2.6 and Mdm2 MdmX PPI 11.6.
Screening CCCCc1ccc(S(=O)(=O)NCCc2ccncc2)cc1 returned SKKanGAS inh -45.6, CSC inhib 23.5, Lmaj promast 84.4*, Beta cell apopt 17.8 and Mdm2 MdmX PPI 13.1.
For CCC1CCCCN1CCCNC(=O)c1ccc2c(c1)NC(=O)CS2 (stereo not given) the results were T cruzi repl 1.4, SKKanGAS inh -0.3, CSC inhib -5.9, Beta cell apopt -0.7 and Mdm2 MdmX PPI 36.1.
O=C(c1cc2nc(-c3ccccc3)cc(-c3ccccc3)n2n1)N1CCCC1 was read as T cruzi repl -1.9, SKKanGAS inh 21.1, CSC inhib -14.9, Lmaj promast 42.1, Beta cell apopt -5.6 and Mdm2 MdmX PPI 34.2.
Screening COc1ccc(OC)c(NS(=O)(=O)c2c(C(=O)N3CCCCCC3)c(C)n(C)c2C)c1 returned T cruzi repl 2.1, SKKanGAS inh 1.1, CSC inhib -0.5, Beta cell apopt -5.5 and Mdm2 MdmX PPI -1.4.
